Assay results published in ChEMBL document CHEMBL4354868, “6-Arylmethylidene Penicillin-Based Sulfone Inhibitors for Repurposing Antibiotic Efficiency in Priority Pathogens” (J Med Chem, 2020).
In brackets after ≈: the same amount, converted by molar mass. Activity calls are given as the source filed them. No cut-off for these calls is given here.

Columns and labels:
[1] = test system: Klebsiella pneumoniae; test: Inhibition of OXA-48 in beta-lactam-resistant Klebsiella pneumoniae assessed as potentiation of imipenem-induced antibacterial activity by measuring imipenem MIC at 16 ug/mL in Mueller-Hinton broth by CLSI protocol based method (reference value: 64 ug/mL)
How it was run: (§1)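 MIC of the reporter antibiotic measured by CLSI broth microdilution in Mueller-Hinton II broth, with and without inhibitor at 16 µg mL-1. Reporters were ampicillin for class A (TEM-1, CTX-M-2), ceftazidime for class C (CMY-2, DHA-1) and imipenem for class D (OXA-23, OXA-24/40, OXA-48). MIC is the lowest concentration with no visible growth, mean of three independent replicates. Strains were grown in LB at 37 °C, with kanamycin or ampicillin at 50 mg L-1 where needed.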

[2] = test system: Escherichia coli; test: Inhibition of DHA-1 in beta-lactam-resistant Escherichia coli TG1 transfected with pBGS18 plasmid encoding replication origin and kanamycin resistance assessed as potentiation of ceftazidime-induced antibacterial activity by measuring ceftazidime MIC at 16 ug/mL in Mueller-Hinton broth by CLSI protocol based method (reference value: 32 ug/mL); how it was run: as §1
[3] = test system: Escherichia coli; test: Inhibition of CTX-M2 in beta-lactam-resistant Escherichia coli TG1 transfected with pBGS18 plasmid encoding replication origin and kanamycin resistance assessed as potentiation of ampicillin-induced antibacterial activity by measuring fold reduction in ampicillin MIC at 16 ug/mL in Mueller-Hinton broth by CLSI protocol based method relative to ampicillin MIC alone; how it was run: as §1
[4] = test system: Escherichia coli; test: Inhibition of CTX-M2 in beta-lactam-resistant Escherichia coli TG1 transfected with pBGS18 plasmid encoding replication origin and kanamycin resistance assessed as potentiation of ampicillin-induced antibacterial activity by measuring ampicillin MIC at 16 ug/mL in Mueller-Hinton broth by CLSI protocol based method (Rvb > 1024 ug/mL); how it was run: as §1
[5] = molecular target: Beta-lactamase OXA-23 (Acinetobacter baumannii) (UniProt Q9L4P2); test: Inhibition of OXA-23 in carbapenem-resistant Acinetobacter baumannii ATCC 17978 transfected with pET-RA-KmR plasmid encoding rifampicin and kanamycin resistance assessed as potentiation of imipenem-induced antibacterial activity by measuring imipenem MIC at 16 ug/mL in Mueller-Hinton broth by CLSI protocol based method (reference value: 8 ug/mL); how it was run: as §1
[6] = test system: Escherichia coli; test: Inhibition of CMY-2 in beta-lactam-resistant Escherichia coli TG1 transfected with pBGS18 plasmid encoding replication origin and kanamycin resistance assessed as potentiation of ceftazidime-induced antibacterial activity by measuring ceftazidime MIC at 16 ug/mL in Mueller-Hinton broth by CLSI protocol based method (reference value: 32 ug/mL); how it was run: as §1
[7] = Inhibition of carbapenem-resistant Acinetobacter baumannii ATCC 17978 OXA-24/40 expressed in Escherichia coli BL21 using nitrocefin as substrate measured after 15 mins by spectrophotometry analysis
[8] = molecular target: Beta-lactamase TEM-1 (Escherichia coli) (UniProt Q4GY26); test: Inhibition of TEM-1 in penicillin-resistant Escherichia coli TG1 transfected with pBGS18 plasmid encoding replication origin and kanamycin resistance assessed as potentiation of ampicillin-induced antibacterial activity by measuring ampicillin MIC at 16 ug/mL in Mueller-Hinton broth by CLSI protocol based method (Rvb > 1024 ug/mL); how it was run: as §1
[9] = test system: Acinetobacter baumannii ATCC 17978; test: Inhibition of Acinetobacter baumannii ATCC 17978 OXA-24/40 expressed in Escherichia coli BL21 assessed as ratio of Kinact/Ki using nitrocefin as substrate measured after 15 mins by spectrophotometry analysis
[10] = test system: Acinetobacter baumannii ATCC 17978; test: Inhibition of OXA-24/40 in carbapenem-resistant Acinetobacter baumannii ATCC 17978 transfected with pET-RA-KmR plasmid encoding rifampicin and kanamycin resistance assessed as potentiation of imipenem-induced antibacterial activity by measuring imipenem MIC at 16 ug/mL in Mueller-Hinton broth by CLSI protocol based method (reference value: 64 ug/mL); how it was run: as §1
[11] = test system: Acinetobacter baumannii ATCC 17978; test: Inhibition of carbapenem-resistant Acinetobacter baumannii ATCC 17978 OXA-24/40 expressed in Escherichia coli BL21 assessed as inactivation rate constant using nitrocefin as substrate measured after 15 mins by spectrophotometry analysis
[12] = test system: Klebsiella pneumoniae; test: Antibacterial activity against wild type beta-lactam-resistant Klebsiella pneumoniae in Mueller-Hinton broth by CLSI protocol based method; type: functional
How it was run: (§2)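 Broth microdilution MIC in Mueller-Hinton II broth following CLSI. Strains were grown in LB broth or on LB agar at 37 °C and stored at -80 °C in LB with 15% glycerol. MIC is the lowest concentration with no visible growth, given as the mean of three independent replicates.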

[13] = test system: Acinetobacter baumannii; test: Antibacterial activity against wild type carbapenem-susceptible Acinetobacter baumannii ATCC 17978 in Mueller-Hinton broth by CLSI protocol based method; type: functional; how it was run: as §2
[14] = test system: Klebsiella pneumoniae; test: Binding affinity to OXA-48 in Klebsiella pneumoniae assessed as ezyme-compound adduct formation from loss of catechol group with increase in mass at 1:100 ezyme-compound ratio using nitrocefin as substrate at pH 7 and 25 degree C by MALDI-TOF MS analysis
How it was run: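 OXA-48 from K. pneumoniae incubated with ligand at 1:100 enzyme/inhibitor molar ratio in 50 mM Tris-HCl, 150 mM NaCl, 1 mM EDTA pH 7.0, 25 °C, 30 min; activity followed on aliquots by nitrocefin hydrolysis (482 nm) in phosphate/bicarbonate pH 7.4; samples then washed with 5 mM ammonium bicarbonate by ultrafiltration, freeze-dried, analysed by MALDI-TOF; triplicate.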

[15] = test system: Escherichia coli; test: Antibacterial activity against wild type Escherichia coli TG1 in Mueller-Hinton broth by CLSI protocol based method; type: functional; how it was run: as §2
[16] = test system: Acinetobacter baumannii ATCC 17978; test: Inhibition of carbapenem-resistant Acinetobacter baumannii ATCC 17978 OXA-24/40 expressed in Escherichia coli BL21 assessed as ratio of Kinact/Ki using nitrocefin as substrate measured after 15 mins by spectrophotometry analysis relative to parent compound
[17] = Drug metabolism assessed as decrease in centered band formation at 408 nm leading to -indolizine skeleton formation at 25 degree C measured up to 2 mins for 15 mins in presence of sodium methoxide by UV-Vis spectroscopy
How it was run: (§3)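 Methanolysis followed after adding 1 equivalent NaOMe (1 M in MeOH) at 25 °C over 15 min; UV-Vis spectra scanned 600–200 nm, 2.0 nm bandwidth, 1 cm cell, collected at 0.5, 1.0, 1.5 and 2.0 min; mixture afterwards checked by HPLC-MS.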

[18] = test system: Acinetobacter baumannii ATCC 17978; test: Binding affinity to OXA-24/40 in carbapenem-resistant Acinetobacter baumannii ATCC 17978 assessed as ezyme-compound adduct formation from loss of catechol group with increase in mass at 1:100 ezyme-compound ratio using nitrocefin as substrate at pH 7 and 25 degree C by MALDI-TOF MS analysis
How it was run: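 OXA-24/40 (from a 0.9 mg mL-1 stock) was incubated with ligand at a 1:100 enzyme/inhibitor molar ratio in 50 mM Tris-HCl, 150 mM NaCl, 1 mM EDTA, pH 7.0, 25 °C, for 30 min. Activity was followed by nitrocefin hydrolysis at 482 nm. Samples were then washed and concentrated with 5 mM ammonium bicarbonate, freeze-dried, and analysed by MALDI-TOF for the covalent adduct mass shift, in triplicate.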

[19] = test system: Acinetobacter baumannii ATCC 17978; test: Inhibition of carbapenem-resistant Acinetobacter baumannii ATCC 17978 OXA-24/40 expressed in Escherichia coli BL21 using nitrocefin as substrate measured after 15 mins by spectrophotometry analysis relative to parent compound
[20] = Drug metabolism assessed as decrease in centered band formation at 253 nm leading to -indolizine skeleton formation at 25 degree C measured up to 2 mins for 15 mins in presence of sodium methoxide by UV-Vis spectroscopy; how it was run: as §3
[21] = Drug metabolism assessed as centered band formation at 295 nm leading to conjugate imine intermediate formation at 25 degree C measured up to 2 mins for 15 mins in presence of sodium methoxide by UV-Vis spectroscopy; how it was run: as §3

Row | Compound | MIC [1] | MIC [2] | Ratio [3] | MIC [4] | MIC [5] | MIC [6] | Ki [7] | MIC [8] | Ratio [9] | MIC [10] | Kinact [11] | Activity [14] | other results
1 | C[C@]1(COC(=O)Cc2ccc(O)c(O)c2)[C@H](C(=O)O)N2C(=O)/C(=C/c3ccccn3)[C@H]2S1(=O)=O | 4 µg/mL | < 0.25 µg/mL | 64 | 16 µg/mL | 0.5 µg/mL | < 0.25 µg/mL | 234 nM | 2 µg/mL | 98200 M⁻¹ s⁻¹ | 0.5 µg/mL | 22 ms-1 |  | 
2 | C[C@@H](O)[C@H]1C(=O)N2C(C(=O)O)=C(SCCNC=N)C[C@H]12 [IMIPENEM ANHYDROUS] |  |  |  |  |  |  |  |  |  |  |  |  | MIC [12]: 0.5 µg/mL (≈ 1.67 µM); MIC [13]: 0.5 µg/mL (≈ 1.67 µM)
3 | COc1ccnc(/C=C2/C(=O)N3[C@@H](C(=O)O)[C@](C)(COC(=O)Cc4ccc(O)c(O)c4)S(=O)(=O)[C@H]23)c1OC | 64 µg/mL | < 0.25 µg/mL |  | 256 µg/mL | 4 µg/mL | < 0.25 µg/mL | 276 nM | 2 µg/mL | 83200 M⁻¹ s⁻¹ | 8 µg/mL | 24 ms-1 | Active | 
4 | NC(=O)[C@@H]1CC[C@@H]2CN1C(=O)N2OS(=O)(=O)[O-].[Na+] [AVIBACTAM SODIUM] |  |  |  |  | 4 µg/mL |  |  |  |  | 16 µg/mL |  |  | MIC [12]: 0.5 µg/mL; MIC [13]: 0.5 µg/mL; MIC [15]: 2 µg/mL
5 | Cn1cc(-c2ccnc(/C=C3/C(=O)N4[C@@H](C(=O)O)[C@](C)(COC(=O)Cc5ccc(O)c(O)c5)S(=O)(=O)[C@H]34)c2)cn1 | 8 µg/mL | < 0.25 µg/mL | 64 | 16 µg/mL | 1 µg/mL | < 0.25 µg/mL | 217 nM | 2 µg/mL | 110000 M⁻¹ s⁻¹ | 1 µg/mL | 24 ms-1 | Active | 
6 | C[C@]1(COC(=O)Cc2ccc(O)c(O)c2)[C@H](C(=O)O)N2C(=O)/C(=C/c3cc(Br)ccn3)[C@H]2S1(=O)=O | 4 µg/mL | < 0.25 µg/mL | 64 | 16 µg/mL | 1 µg/mL | < 0.25 µg/mL | 140 nM | 2 µg/mL | 159000 M⁻¹ s⁻¹ | 1 µg/mL | 22 ms-1 | Active | Ratio [16]: 1.6; Drug metabolism [17]: Metabolite detected; Activity [18]: Active; Ratio Ki [19]: 2; Drug metabolism [20]: Metabolite detected; Drug metabolism [21]: Metabolite detected
7 | O=C(NC1CCNCC1)[C@@H]1CC[C@@H]2CN1C(=O)N2OS(=O)(=O)O | 8 µg/mL | < 0.25 µg/mL | 64 | 16 µg/mL | 8 µg/mL | < 0.25 µg/mL |  | 4 µg/mL |  | 64 µg/mL |  |  | 
8 | C[C@]1(COC(=O)Cc2ccc(O)c(O)c2)[C@H](C(=O)O)N2C(=O)/C(=C/c3ccc(F)cn3)[C@H]2S1(=O)=O | 4 µg/mL | < 0.25 µg/mL |  | 32 µg/mL | 1 µg/mL | < 0.25 µg/mL | 495 nM | 2 µg/mL | 48900 M⁻¹ s⁻¹ | 1 µg/mL | 25 ms-1 | Active | Activity [18]: Active
9 | CC(C)(O/N=C(\C(=O)N[C@@H]1C(=O)N2C(C(=O)[O-])=C(C[n+]3ccccc3)CS[C@H]12)c1csc(N)n1)C(=O)O [CEFTAZIDIME] |  |  |  |  |  |  |  |  |  |  |  |  | MIC [15]: ≤ 0.25 µg/mL
10 | C[C@]1(COC(=O)Cc2ccc(O)c(O)c2)[C@H](C(=O)O)N2C(=O)/C(=C/c3nccc4ccsc34)[C@H]2S1(=O)=O | 64 µg/mL | < 0.25 µg/mL |  | 256 µg/mL | 2 µg/mL | < 0.25 µg/mL | 247 nM | 2 µg/mL | 47600 M⁻¹ s⁻¹ | 8 µg/mL | 11 ms-1 | Active | Activity [18]: Active
11 | C[C@]1(COC(=O)Cc2ccc(O)c(O)c2)[C@H](C(=O)O)N2C(=O)/C(=C/c3cc4ccccc4cn3)[C@H]2S1(=O)=O | 8 µg/mL | 2 µg/mL |  | 256 µg/mL | 2 µg/mL | 2 µg/mL |  | 4 µg/mL |  | 2 µg/mL |  | Active | 
